How the values were obtained:
Assay type in all cases: functional, cell-based
HL-60 = assay: Cytotoxicity against human HL60 cells after 48 hrs by MTT assay; settings: HL-60, 48 h
Summary of the method: (§1)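 Cells grown in RPMI-1640 or DMEM with 10% FBS, 37 °C, 5% CO2. Seeded at 1 × 10^5 cells/mL; adherent lines allowed 12 h to attach, suspension cells seeded just before dosing. Compounds at various concentrations in triplicate, 48 h. MTT (100 μg per well) 4 h at 37 °C, SDS lysis, OD 595 nm; IC50 by Reed and Muench method.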

MCF7 = assay: Cytotoxicity against human MCF7 cells after 48 hrs by MTT assay; settings: MCF7, 48 h; summary of the method: as §1
[1] = Cytotoxicity against human […] cells after 48 hrs by MTT assay; summary of the method: as §1
A549 = assay: Cytotoxicity against human A549 cells after 48 hrs by MTT assay; settings: A549, 48 h; summary of the method: as §1

Compound	IC50 (HL-60)	IC50 (MCF7)	IC50 [1]	IC50 (A549)
COC(=O)c1c(O)cc(O)c(C/C=C(\C)CC/C=C(\C)CCC=C(C)C)c1C [ALBATRELIN A]	> 40 µM	> 40 µM	> 40 µM	> 40 µM
COc1cc(C)c(O)c2c1C=C[C@@](C)(CC/C=C(\C)CCC=C(C)C)O2 [ALBATRELIN B]	> 40 µM	> 40 µM	> 40 µM	> 40 µM
CC(C)=CCC/C(C)=C/CC[C@]1(C)C=Cc2c(C)cc(O)cc2O1 [ALBATRELIN C]	> 40 µM	> 40 µM	> 40 µM	> 40 µM
CC(C)=CCC/C(C)=C/CC/C(C)=C/Cc1c(O)cc(C)c2c1oc1c3c(c(O)c(C)c12)O[C@](C)(CC/C=C(\C)CCC=C(C)C)C=C3 [ALBATRELIN D]	> 40 µM	> 40 µM	> 40 µM	> 40 µM
CC(C)=CCC/C(C)=C/CC/C(C)=C/CC1=C(O)C(=O)C(C)=C(c2c(O)cc(O)c(C/C=C(\C)CC/C=C(\C)CCC=C(C)C)c2C)C1=O [ALBATRELIN E]	> 40 µM	> 40 µM	> 40 µM	> 40 µM
CC(C)=CCC/C(C)=C/CC/C(C)=C/CC12C(=O)C=C(C)C(=O)C1(O)Oc1c3c(c(O)c(C)c12)O[C@](C)(CC/C=C(\C)CCC=C(C)C)C=C3 (stereo partly drawn) [ALBATRELIN F]	> 40 µM	> 40 µM	> 40 µM	> 40 µM
CC(C)=CCC/C(C)=C/CC[C@]1(C)C=Cc2c(O)cc(C)cc2O1 [CONFLUENTIN]	15.1 µM	23 µM	17.1 µM	18.5 µM

From ChEMBL document CHEMBL2331437, “Meroterpenoid pigments from the basidiomycete Albatrellus ovinus” (J Nat Prod, 2013)
